KCC2 mod: KCC2 (human) Cl- transport modulation. AID 1456. hit rate 2.2% among 190,000. Q9H2X9. B-score of Tl+ flux slope (higher = more flux/activation; lower = inhibition) at 10 µM. KCC2 cells, thallium flux FluoZin-2 fluorescence;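 active means thallium flux slope and its plate-corrected score both differing from the plate sample mean at a set confidence after two filtering rounds, in either direction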;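 further: slope of fluorescence scaled to starting intensity during 10 to 20 s after thallium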
KCNQ1 act: human KCNQ1 channel potentiation or activation. P51787. B-score at 10 µM. AID 2648. CHO-K1 KCNQ1, thallium flux FluxOR fluorescence; active compounds read high. hit rate 0.35% among 310,000;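 active means fluorescence ratio B-score, a plate-corrected score, at least three library SD, with initial intensity B-score within 5 SD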
Target sequence (P51787 whole entry, looked up): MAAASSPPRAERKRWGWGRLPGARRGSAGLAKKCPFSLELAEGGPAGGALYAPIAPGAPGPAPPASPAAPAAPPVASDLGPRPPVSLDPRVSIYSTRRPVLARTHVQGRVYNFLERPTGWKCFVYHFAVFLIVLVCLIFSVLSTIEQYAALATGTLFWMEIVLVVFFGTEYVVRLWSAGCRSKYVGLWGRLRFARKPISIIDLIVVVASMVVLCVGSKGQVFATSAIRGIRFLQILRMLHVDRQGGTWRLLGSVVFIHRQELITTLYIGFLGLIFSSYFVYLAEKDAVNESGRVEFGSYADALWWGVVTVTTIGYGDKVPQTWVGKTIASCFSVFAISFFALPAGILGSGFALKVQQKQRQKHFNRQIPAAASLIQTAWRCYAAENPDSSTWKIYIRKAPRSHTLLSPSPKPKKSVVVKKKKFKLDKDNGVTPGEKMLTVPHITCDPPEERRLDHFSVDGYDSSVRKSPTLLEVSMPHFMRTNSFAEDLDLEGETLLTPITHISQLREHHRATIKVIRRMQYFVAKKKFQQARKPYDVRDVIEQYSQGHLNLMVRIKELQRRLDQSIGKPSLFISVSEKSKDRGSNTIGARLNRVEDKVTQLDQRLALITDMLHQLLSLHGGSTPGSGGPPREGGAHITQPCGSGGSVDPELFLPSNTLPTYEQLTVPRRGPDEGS
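assay system = KCNQ1-transfected CHO-K1 cells | medium = assay buffer with matched DMSO | probe or stimulus = depolarizing K+/Tl+ stimulus, K2SO4 and Tl2SO4 each 12.5 mM in 5x stock | dosing = single dose | incubation = dye 90 min, compound 20 min, room temperature | detection = kinetic FluxOR fluorescence, 10 s baseline plus 110 s post-stimulus | evaluation = ratio B score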
KCNQ1 inh: blocks the human KCNQ1 potassium channel. hit rate 1.3% among 310,000. P51787. CHO-K1 KCNQ1, FluxOR thallium flux fluorescence; active compounds read high. AID 2642. B-score at 10 µM;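 active means compounds whose thallium flux B-score, printed positive for inhibition, exceeds three library SD while starting fluorescence stays within three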;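 further: channel opened by potassium depolarization with thallium stimulus after 20 min compound exposure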
KCNK3 inh: human KCNK3 channel inhibition, primary screen | O14649 | AID 602410 | B-score at 10 µM | CHO-KCNK3 thallium flux, FluxOR fluorescence; active compounds read low | hit rate 0.84% among 340,000;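 active means B-score under library mean minus 4 SD, starting fluorescence ratio at most library mean plus 5 SD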;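 further: more negative B-score means stronger inhibition of thallium flux through KCNK3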
hERG rescue: compounds protecting human hERG from proarrhythmic drug block. hit rate 0.51% among 310,000. CHO-hERG, FluxOR thallium flux, dofetilide IC70 present. Q12809. activation (rescue from dofetilide block), less the hit threshold, % at 10 µM. AID 1511;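 active means activation above the mean of controls blocked by dofetilide plus 5 SD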;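 further: thallium influx through hERG after potassium depolarization seen as dye fluorescence rise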
KCNK9 inh: blocks the human KCNK9 two-pore domain potassium channel; Q9NPC2; HEK293 KCNK9, FluxOR thallium flux fluorescence; active compounds read low; B-score at 10 µM; hit rate 1.2% among 310,000;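 active means ratio B-score over 3 SD below the library mean, with starting fluorescence within 5 SD of its mean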;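 further: negative B-score means less thallium flux so channel inhibition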
KCC2 sec1: confirmation of human KCC2 transport modulators | shares compounds with KCC2 mod | HEK293-KCC2, thallium flux, FluoZin2 fluorescence; active compounds read high | normalised thallium flux (F/F0 slope) at 10 µM | hit rate 15% among 3,700;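 active means thallium flux slope above the same plate's solvent-only control mean plus 3 SD; inconclusive means the two replicate wells disagree; inactive means no significant difference from solvent-only control wells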
KCC2 bumet counter: bumetanide-insensitive thallium flux in KCC2 cells with ouabain, counter-screen; shares compounds with KCC2 mod; HEK293-KCC2 + bumetanide/ouabain, thallium flux FluoZin2; active compounds read high; normalized thallium flux at 10 µM; hit rate 49% among 3,700;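 active means thallium entry rate above the same plate's blocked-transporter control wells by more than 3 SD; inconclusive means the two repeat wells disagree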;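 further: raw slope of fluorescence over initial fluorescence between 10 and 20 s after thallium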
KCC2 secondary2: KCC2 (human) modulation, second secondary assay; shares compounds with KCC2 mod; HEK293-KCC2, thallium flux FluoZin2 fluorescence; actives lie on both sides; F/F0 rise rate, 10–20 s post-thallium; normalized thallium flux at 10 µM; hit rate 23% among 3,700; AID 1715;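 active means thallium flux slope more than 3 SD above or below the plate's solvent-only control mean, mostly below; inconclusive means the two repeat wells disagreed; inactive means no significant shift from solvent-only controls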;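 further: raw slope with 0.1% DMSO as baseline and bumetanide as block control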
HEK293 Tl flux: acts in parental HEK cells, KCC2 counter-screen. shares compounds with KCC2 mod. HEK293 parental cells, thallium flux FluoZin2, ouabain; baseline-ratio fluorescence slope, 10–20 s after thallium. thallium flux rate (normalised fluorescence) at 10 µM. hit rate 46% among 3,700;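 active means thallium flux rate significantly above the same plate's solvent-only control wells, beyond their mean plus 3 SD; inconclusive means the two replicate wells gave conflicting results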
KCC2 retest ouab: KCC2 (human) modulation, ouabain retest. hit rate 48% among 3,700. HEK293-KCC2, thallium flux FluoZin2 fluorescence; bidirectional: low = inhibitor, high = activator. raw Tl+ flux slope (below DMSO = inhibition, above = activation) at 10 µM. shares compounds with KCC2 mod;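 active means thallium flux slope beyond 3 SD from same-plate DMSO control mean in most replicates, usually higher, sometimes lower; inconclusive means repeat tests gave conflicting results; inactive means no significant difference from controls in most replicates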;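 further: slope of initial-normalized fluorescence between seconds 10 and 20 after thallium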
HEK counter2: parental HEK flux effect, counter-screen 2; shares compounds with KCC2 mod; HEK293 parental, thallium flux FluoZin-2 fluorescence slope; thallium flux slope at 10 µM; hit rate 33% among 3,700;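 active means thallium flux slope above the same plate's solvent-control mean plus 3 SD in both duplicate wells; inconclusive means duplicate wells that disagreed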;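 further: run without ouabain in cells lacking the KCC2 cotransporter; slope of fluorescence scaled to its starting value between 10 and 20 s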
* = called active by the depositor; i = inactive; ? = inconclusive; . = no result shown. Hits are enriched below; roughly 4.1% of the tested compounds scored in any of these assays.

SMILES	KCC2 mod	KCNQ1 act	KCNQ1 inh	KCNK3 inh	hERG rescue	KCNK9 inh	KCC2 sec1	KCC2 bumet counter	KCC2 secondary2	HEK293 Tl flux	KCC2 retest ouab	HEK counter2
COc1ccc2nc(-c3ccccn3)[nH]c2c1	.	i	i	i	-8	i	.	.	.	.	.	.
CN(Cc1ccccc1)C(=O)COC(=O)c1cc2ccccc2oc1=O	.	.	.	i	.	.	.	.	.	.	.	.
CSc1cccc(CN2CCC(Oc3ccc(C(=O)N4CCCCC4)cc3)CC2)c1	.	i	i	i	-8	i	.	.	.	.	.	.
CC(C)CCn1c(COc2ccccc2)n[nH]c1=S	6.2*	i	i	i	0	i	0.0096	0.03*	0.029	0.014*	0.026	0.011*
O=C1c2ccccc2NC(c2ccc(Cl)cc2Cl)N1O (stereo not given)	3.8*	i	i	i	-2	i	0.01	0.021*	0.032	0.0095*	0.021	0.0097
O=C(NC1CCCC1)c1sc(=S)n2c1[nH]c(=O)c1ccccc12	24*	i	i	i	-10	i	0.015*	0.052*	0.03	0.024*	0.045*	0.014*
CCCCN1C2=NCCCN2c2ccccc21	0.16	i	i	i	-5	i	.	.	.	.	.	.
CC(=O)N1CCOc2ccc(S(=O)(=O)N3CCC(C(=O)NCc4ccccc4)CC3)cc21	.	i	i	i	-8	i	.	.	.	.	.	.
COC(=O)c1ccc(Cn2cnc3c(Cl)ncnc32)cc1	.	.	.	i	.	.	.	.	.	.	.	.
COc1ccc(-c2oc3c(CC=C(C)C)c(O[C@@H]4O[C@H](CO)[C@@H](O)[C@H](O)[C@H]4O)cc(O)c3c(=O)c2O[C@@H]2O[C@@H](C)[C@H](O)[C@@H](O)[C@H]2O)cc1	1.7	i	i	.	-7	i	.	.	.	.	.	.
O=c1oc2ccccc2c(Nc2cccc3ccccc23)c1[N+](=O)[O-]	-2.6*	i	i	i	-7	i	0.0077	0.0058	0.032	0.0034	0.016*	0.011
COc1ccc(CN(C(=O)c2cc3ccccc3oc2=O)C2CCCC2)cc1	-5.1*	i	i	i	-7	i	0.0077	0.0043	0.031	?	?	0.011
COc1ccccc1NC(=S)NCCSc1ccc(Cl)cc1	-1.3	i	i	i	-6	i	.	.	.	.	.	.
COc1ccc(OCc2n[nH]c(=S)n2-c2ccc(C)cc2)cc1	-0.24	i	i	i	-13	i	.	.	.	.	.	.
COc1ccc(CNC(=S)N/N=C(/C)c2ccccc2)cc1	5.7*	i	i	i	-5	i	0.0071	0.023*	0.034	0.014*	?	0.016*
CC(C)Cc1c2c([nH]c(=S)c1C#N)CCCC2	27*	i	i	i	-2	i	0.019*	0.068*	0.037	0.034*	0.058*	0.014*
CCOC(=O)Cn1c(=S)[nH]c2c(oc3ccc(Cl)cc32)c1=O	.	12*	i	i	-14	i	0.022*	0.041*	0.033	0.02*	0.04*	0.014*
O=C(c1ccc2c(=O)n(-c3ccccc3)c(=S)[nH]c2c1)N1CCCCC1	-1.4	i	i	i	-36	i	.	.	.	.	.	.
CCN1CC=C2C(C#N)=C(N)C(C#N)(C#N)C(CCc3ccccc3)C2C1 (stereo not given)	-0.48	.	.	i	.	.	.	.	.	.	.	.
Cc1ccccc1Nc1nc(=O)c2cc([N+](=O)[O-])ccc2s1	4.2*	i	i	i	-1	i	0.0057	0.02*	0.036	0.016*	0.031*	0.016*
C/C(=N\NC(=S)NCc1ccccc1)c1ccco1	13*	i	i	i	4.9*	i	0.012	0.019*	0.038	?	0.029*	0.012
O=c1c2cc(Br)ccc2[nH]c(=S)n1Cc1ccccn1	35*	i	i	i	-6	i	?	0.071*	0.044*	0.046*	0.057*	0.021*
Cc1c(Cl)sn(-c2ccc(Cl)cc2)c1=O	-5.9*	.	.	i	.	.	0.0062	0.0048	0.023*	0.0069	0.012*	?
CC(C)=CCC/C(C)=C/CNC(=O)C[C@H]1C[C@H](C(=O)N2CCOCC2)[C@@]2(CCC3CCCC3)c3[nH]c4cc(CCC(=O)N(C)C)ccc4c3CCN2C1=O	.	.	.	i	.	.	.	.	.	.	.	.
CCOC(=O)CC1=C(C(=O)OCC)C(c2cccnc2)C(C#N)=C(N)O1 (stereo not given)	-0.0017	i	i	i	-12	i	.	.	.	.	.	.
SMILES	KCC2 mod	KCNQ1 act	KCNQ1 inh	KCNK3 inh	hERG rescue	KCNK9 inh	KCC2 sec1	KCC2 bumet counter	KCC2 secondary2	HEK293 Tl flux	KCC2 retest ouab	HEK counter2
COc1ccc(/C=C2\SC(=S)N(N3C(=O)CCC3=O)C2=O)cc1O	0.96	i	i	i	-10	i	.	.	.	.	.	.
COCNc1nc(OCC#N)nc(N(C)C)n1	7.6*	i	i	i	-11	i	0.0069	0.0052	0.03	0.0084	0.019	0.012
CC(C)(C)NC(=O)C(=O)NNC(=O)c1ccccc1Br	9.6*	i	i	i	-5	i	0.015*	0.024*	0.036	?	0.03*	0.012
O=C(Cn1[nH]c(=O)c2ccccc2c1=O)NC1CCCCCC1	-0.38	i	i	i	-9	i	.	.	.	.	.	.
CC(/C=C/c1ccccc1)=N/NC(=O)c1cccc(Br)c1	11*	i	i	i	-5	i	0.011	0.037*	0.03	0.037*	0.03*	0.014*
CCCCc1n[nH]c(=S)n1Cc1ccc(Cl)cc1	4.2*	i	i	i	-4	-10*	0.0088	0.017*	0.034	0.0094*	0.022	0.011
S=C(NCc1cccs1)Nc1ccc(Br)cc1Cl	4.7*	i	i	i	-7	i	0.0075	0.0095*	0.031	0.011*	0.018	0.012*

Assay outcomes from PubChem BioAssay.
